Test results reported in ChEMBL document CHEMBL4052759, “Discovery of DS79182026: A potent orally active hepcidin production inhibitor” (Bioorg Med Chem Lett, 2017).

Tests used:
[1] = target: Ribosomal protein S6 kinase alpha-1 (Homo sapiens) (UniProt Q15418); assay: Inhibition of RSK1 (unknown origin) at 0.078 uM relative to control
[2] = target: Dual specificity tyrosine-phosphorylation-regulated kinase 1A (Homo sapiens) (UniProt Q13627); assay: Inhibition of DYRK1a (unknown origin) at 0.078 uM relative to control
[3] = target: Serine/threonine-protein kinase PAK 2 (Homo sapiens) (UniProt Q13177); assay: Inhibition of PAK2 (unknown origin) at 0.078 uM relative to control
Sequence of Serine/threonine-protein kinase PAK 2 (Homo sapiens) (Q13177 whole entry): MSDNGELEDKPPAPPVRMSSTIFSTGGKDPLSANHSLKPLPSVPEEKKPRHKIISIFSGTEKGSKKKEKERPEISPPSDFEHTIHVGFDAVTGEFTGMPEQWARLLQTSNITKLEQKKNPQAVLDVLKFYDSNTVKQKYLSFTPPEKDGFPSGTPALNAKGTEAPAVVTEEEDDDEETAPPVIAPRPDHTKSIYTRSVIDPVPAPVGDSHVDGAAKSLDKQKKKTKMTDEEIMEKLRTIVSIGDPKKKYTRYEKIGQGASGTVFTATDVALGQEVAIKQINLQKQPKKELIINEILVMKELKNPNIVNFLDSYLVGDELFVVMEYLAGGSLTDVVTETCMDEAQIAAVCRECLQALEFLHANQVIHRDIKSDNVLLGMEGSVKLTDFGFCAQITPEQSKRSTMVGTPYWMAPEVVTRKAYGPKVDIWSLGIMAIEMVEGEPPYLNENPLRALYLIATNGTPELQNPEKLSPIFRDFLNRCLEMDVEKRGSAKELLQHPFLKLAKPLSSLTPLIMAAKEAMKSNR

[4] = Clearance in C57BL/6J mouse at 30 mg/kg, iv by LC-MS/MS analysis; assay type: ADME, organism-based; conditions: in vivo
Summary of the method: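 C57BL/6J mice got a single 30 mg/kg intravenous dose as a solution in 92 mM SBE7-β-CyD. The value is the average of two animals.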

[5] = target: T1, Serine/threonine-protein kinase Chk1 (Homo sapiens) (UniProt O14757); assay: Inhibition of CHK1 (unknown origin) at 0.49 uM relative to control
T1 sequence (whole entry): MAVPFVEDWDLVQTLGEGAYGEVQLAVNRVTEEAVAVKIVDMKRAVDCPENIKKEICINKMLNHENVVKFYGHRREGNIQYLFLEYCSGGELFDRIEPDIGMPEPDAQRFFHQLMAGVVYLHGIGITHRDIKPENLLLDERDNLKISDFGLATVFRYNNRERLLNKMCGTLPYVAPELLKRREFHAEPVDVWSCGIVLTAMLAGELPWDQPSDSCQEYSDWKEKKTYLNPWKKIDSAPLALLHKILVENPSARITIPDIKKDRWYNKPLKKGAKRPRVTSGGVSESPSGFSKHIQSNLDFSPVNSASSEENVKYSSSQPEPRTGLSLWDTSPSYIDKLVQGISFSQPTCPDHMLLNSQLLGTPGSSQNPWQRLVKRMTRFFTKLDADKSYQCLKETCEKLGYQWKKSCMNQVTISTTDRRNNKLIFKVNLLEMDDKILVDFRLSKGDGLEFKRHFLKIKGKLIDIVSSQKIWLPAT

[6] = target: Ribosomal protein S6 kinase alpha-1 (Homo sapiens) (UniProt Q15418); assay: Inhibition of RSK1 (unknown origin) at 0.49 uM relative to control
[7] = target: Serine/threonine-protein kinase Nek6 (Homo sapiens) (UniProt Q9HC98); assay: Inhibition of NEK6 (unknown origin) at 0.49 uM relative to control
Sequence of Serine/threonine-protein kinase Nek6 (Homo sapiens) (Q9HC98 whole entry): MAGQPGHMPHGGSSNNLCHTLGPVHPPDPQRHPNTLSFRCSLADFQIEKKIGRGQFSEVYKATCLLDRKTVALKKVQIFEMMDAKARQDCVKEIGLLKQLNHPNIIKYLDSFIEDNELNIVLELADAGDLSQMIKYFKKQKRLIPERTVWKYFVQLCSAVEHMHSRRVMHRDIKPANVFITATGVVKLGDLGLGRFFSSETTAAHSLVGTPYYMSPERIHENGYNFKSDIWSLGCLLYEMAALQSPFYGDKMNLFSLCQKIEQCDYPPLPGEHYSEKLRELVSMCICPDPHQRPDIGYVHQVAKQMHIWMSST

[8] = target: Dual specificity tyrosine-phosphorylation-regulated kinase 1B (Homo sapiens) (UniProt Q9Y463); assay: Inhibition of DYRK1B (unknown origin) at 0.49 uM relative to control
[9] = target: Glycogen synthase kinase-3 beta (Homo sapiens) (UniProt P49841); assay: Inhibition of GSK3b (unknown origin) at 0.49 uM relative to control
[10] = target: Macrophage-stimulating protein receptor (Homo sapiens) (UniProt Q04912); assay: Inhibition of MST1R (unknown origin) at 0.49 uM relative to control
[11] = target: T2, Aurora kinase A (Homo sapiens) (UniProt O14965); assay: Inhibition of AurA (unknown origin) at 0.49 uM relative to control
T2 sequence (whole entry): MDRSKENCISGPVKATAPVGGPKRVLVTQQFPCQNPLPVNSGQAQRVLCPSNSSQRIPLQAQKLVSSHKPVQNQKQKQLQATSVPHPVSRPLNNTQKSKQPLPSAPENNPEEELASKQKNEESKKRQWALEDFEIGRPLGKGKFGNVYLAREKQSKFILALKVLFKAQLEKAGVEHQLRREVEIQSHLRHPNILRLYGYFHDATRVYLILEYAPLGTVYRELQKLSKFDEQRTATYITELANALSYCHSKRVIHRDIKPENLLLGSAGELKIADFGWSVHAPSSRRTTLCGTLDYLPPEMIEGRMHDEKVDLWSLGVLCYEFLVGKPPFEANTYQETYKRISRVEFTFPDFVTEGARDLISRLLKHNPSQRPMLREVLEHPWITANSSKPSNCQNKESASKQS

[12] = target: Serine/threonine-protein kinase DCLK1 (Homo sapiens) (UniProt O15075); assay: Inhibition of DCAMKL1 (unknown origin) at 0.49 uM relative to control
[13] = target: Misshapen-like kinase 1 (Homo sapiens) (UniProt Q8N4C8); assay: Inhibition of MINK (unknown origin) at 0.49 uM relative to control
Sequence of Misshapen-like kinase 1 (Homo sapiens) (Q8N4C8 whole entry, looked up): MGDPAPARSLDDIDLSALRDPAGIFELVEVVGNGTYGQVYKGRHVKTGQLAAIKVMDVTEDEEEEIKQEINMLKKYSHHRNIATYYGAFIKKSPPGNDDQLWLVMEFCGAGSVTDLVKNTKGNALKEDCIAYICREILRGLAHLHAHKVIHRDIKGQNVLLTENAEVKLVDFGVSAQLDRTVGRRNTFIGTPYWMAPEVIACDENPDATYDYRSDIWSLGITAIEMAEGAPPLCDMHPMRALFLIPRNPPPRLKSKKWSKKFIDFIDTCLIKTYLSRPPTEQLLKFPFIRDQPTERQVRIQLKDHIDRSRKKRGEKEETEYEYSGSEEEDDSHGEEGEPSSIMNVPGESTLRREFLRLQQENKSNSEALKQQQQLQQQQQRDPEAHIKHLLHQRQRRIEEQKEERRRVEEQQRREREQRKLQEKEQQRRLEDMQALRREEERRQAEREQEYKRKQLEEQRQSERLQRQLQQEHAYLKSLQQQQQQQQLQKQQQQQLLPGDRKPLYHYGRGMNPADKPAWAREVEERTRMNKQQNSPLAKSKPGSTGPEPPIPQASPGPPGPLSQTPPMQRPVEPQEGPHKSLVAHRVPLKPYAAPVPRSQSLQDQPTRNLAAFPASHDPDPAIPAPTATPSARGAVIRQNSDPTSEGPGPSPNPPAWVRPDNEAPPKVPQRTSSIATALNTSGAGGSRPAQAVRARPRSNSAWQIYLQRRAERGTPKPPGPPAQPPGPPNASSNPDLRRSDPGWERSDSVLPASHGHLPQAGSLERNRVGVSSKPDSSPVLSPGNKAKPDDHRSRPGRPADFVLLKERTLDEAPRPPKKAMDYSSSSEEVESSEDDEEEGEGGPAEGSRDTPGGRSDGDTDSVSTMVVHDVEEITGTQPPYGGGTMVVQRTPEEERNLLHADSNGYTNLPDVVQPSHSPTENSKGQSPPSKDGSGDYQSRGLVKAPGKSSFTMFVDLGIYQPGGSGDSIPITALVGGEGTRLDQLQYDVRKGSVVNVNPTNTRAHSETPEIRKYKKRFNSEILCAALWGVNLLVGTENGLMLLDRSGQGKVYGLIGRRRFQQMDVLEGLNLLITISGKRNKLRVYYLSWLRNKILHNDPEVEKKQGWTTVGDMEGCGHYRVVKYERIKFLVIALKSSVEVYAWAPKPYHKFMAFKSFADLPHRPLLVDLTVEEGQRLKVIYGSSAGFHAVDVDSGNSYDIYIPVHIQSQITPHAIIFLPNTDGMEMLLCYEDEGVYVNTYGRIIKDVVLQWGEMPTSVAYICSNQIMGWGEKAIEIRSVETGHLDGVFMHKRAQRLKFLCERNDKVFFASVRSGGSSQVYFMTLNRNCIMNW

[14] = target: Mitogen-activated protein kinase 14 (Homo sapiens) (UniProt Q16539); assay: Inhibition of p38a (unknown origin) at 0.49 uM relative to control
[15] = target: Serine/threonine-protein kinase DCLK2 (Homo sapiens) (UniProt Q8N568); assay: Inhibition of DCAMKL2 (unknown origin) at 0.49 uM relative to control
Sequence of Serine/threonine-protein kinase DCLK2 (Homo sapiens) (Q8N568 whole entry, canonical isoform): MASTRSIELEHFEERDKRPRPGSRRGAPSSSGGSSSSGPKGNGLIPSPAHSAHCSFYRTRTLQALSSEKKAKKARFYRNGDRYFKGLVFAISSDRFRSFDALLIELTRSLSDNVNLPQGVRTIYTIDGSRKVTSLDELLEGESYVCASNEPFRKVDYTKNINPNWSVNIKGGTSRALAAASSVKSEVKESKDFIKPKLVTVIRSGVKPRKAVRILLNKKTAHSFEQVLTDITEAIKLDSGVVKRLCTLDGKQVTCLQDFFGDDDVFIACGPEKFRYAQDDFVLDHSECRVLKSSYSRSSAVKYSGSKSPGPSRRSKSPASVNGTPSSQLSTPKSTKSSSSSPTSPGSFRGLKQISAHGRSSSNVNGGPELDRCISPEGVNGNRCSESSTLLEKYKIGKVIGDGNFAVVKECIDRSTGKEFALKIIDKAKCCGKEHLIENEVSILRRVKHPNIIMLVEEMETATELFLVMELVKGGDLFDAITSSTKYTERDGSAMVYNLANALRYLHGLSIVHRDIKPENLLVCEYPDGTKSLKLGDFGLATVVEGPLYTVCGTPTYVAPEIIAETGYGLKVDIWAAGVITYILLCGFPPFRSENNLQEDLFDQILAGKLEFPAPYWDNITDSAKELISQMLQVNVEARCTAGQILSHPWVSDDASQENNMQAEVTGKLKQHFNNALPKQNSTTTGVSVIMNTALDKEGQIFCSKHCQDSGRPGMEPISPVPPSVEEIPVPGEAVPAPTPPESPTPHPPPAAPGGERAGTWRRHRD

[16] = target: Casein kinase I isoform epsilon (Homo sapiens) (UniProt P49674); assay: Inhibition of CK1-epsilon (unknown origin) at 0.49 uM relative to control
[17] = target: Serine/threonine-protein kinase BRSK1 (Homo sapiens) (UniProt Q8TDC3); assay: Inhibition of BRSK1 (unknown origin) at 0.45 uM relative to control
[18] = target: High affinity nerve growth factor receptor (Homo sapiens) (UniProt P04629); assay: Inhibition of TRKA (unknown origin) at 0.45 uM relative to control
[19] = target: AMP-activated protein kinase, AMPK (Homo sapiens) (UniProt P54646+O43741+P54619+Q9UGJ0+Q9Y478+Q13131+Q9UGI9); assay: Inhibition of AMPK (unknown origin) at 0.45 uM relative to control
[20] = target: Tyrosine-protein kinase Fes/Fps (Homo sapiens) (UniProt P07332); assay: Inhibition of FES (unknown origin) at 0.45 uM relative to control
[21] = target: Ribosomal protein S6 kinase alpha-3 (Homo sapiens) (UniProt P51812); assay: Inhibition of RSK2 (unknown origin) at 0.45 uM relative to control
Sequence of Ribosomal protein S6 kinase alpha-3 (Homo sapiens) (P51812 whole entry): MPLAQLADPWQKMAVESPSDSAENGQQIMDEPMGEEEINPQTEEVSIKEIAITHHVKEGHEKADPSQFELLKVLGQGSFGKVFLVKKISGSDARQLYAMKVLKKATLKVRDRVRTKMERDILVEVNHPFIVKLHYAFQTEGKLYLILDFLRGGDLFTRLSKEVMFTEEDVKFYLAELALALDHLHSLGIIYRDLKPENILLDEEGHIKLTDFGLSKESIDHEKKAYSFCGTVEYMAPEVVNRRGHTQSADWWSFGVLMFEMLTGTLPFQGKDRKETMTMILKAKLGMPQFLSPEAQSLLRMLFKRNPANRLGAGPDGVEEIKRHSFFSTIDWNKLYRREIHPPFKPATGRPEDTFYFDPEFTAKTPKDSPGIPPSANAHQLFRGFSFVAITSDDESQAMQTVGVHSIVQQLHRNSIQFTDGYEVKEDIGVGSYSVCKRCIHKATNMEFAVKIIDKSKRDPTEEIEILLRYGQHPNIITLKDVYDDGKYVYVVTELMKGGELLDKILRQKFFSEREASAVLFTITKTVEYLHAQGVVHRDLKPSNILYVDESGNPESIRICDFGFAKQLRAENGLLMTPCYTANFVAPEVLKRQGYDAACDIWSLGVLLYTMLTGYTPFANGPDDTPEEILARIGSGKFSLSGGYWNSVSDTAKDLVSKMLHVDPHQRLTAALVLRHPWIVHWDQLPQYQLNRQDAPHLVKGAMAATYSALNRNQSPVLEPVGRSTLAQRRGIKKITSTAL

[22] = target: Protein kinase C theta type (Homo sapiens) (UniProt Q04759); assay: Inhibition of PKC-theta (unknown origin) at 0.45 uM relative to control
[23] = target: Casein kinase I isoform gamma-1 (Homo sapiens) (UniProt Q9HCP0); assay: Inhibition of CK1-gamma1 (unknown origin) at 0.45 uM relative to control
[24] = target: Tyrosine-protein kinase receptor TYRO3 (Homo sapiens) (UniProt Q06418); assay: Inhibition of TYRO3 (unknown origin) at 0.45 uM relative to control
[25] = target: Tyrosine-protein kinase Fer (Homo sapiens) (UniProt P16591); assay: Inhibition of Fer (unknown origin) at 0.45 uM relative to control
[26] = target: Protein kinase C eta type (Homo sapiens) (UniProt P24723); assay: Inhibition of PKC-eta (unknown origin) at 0.45 uM relative to control
[27] = target: Death-associated protein kinase 3 (Homo sapiens) (UniProt O43293); assay: Inhibition of ZIPK (unknown origin) at 0.45 uM relative to control
Sequence of Death-associated protein kinase 3 (Homo sapiens) (O43293 whole entry, looked up): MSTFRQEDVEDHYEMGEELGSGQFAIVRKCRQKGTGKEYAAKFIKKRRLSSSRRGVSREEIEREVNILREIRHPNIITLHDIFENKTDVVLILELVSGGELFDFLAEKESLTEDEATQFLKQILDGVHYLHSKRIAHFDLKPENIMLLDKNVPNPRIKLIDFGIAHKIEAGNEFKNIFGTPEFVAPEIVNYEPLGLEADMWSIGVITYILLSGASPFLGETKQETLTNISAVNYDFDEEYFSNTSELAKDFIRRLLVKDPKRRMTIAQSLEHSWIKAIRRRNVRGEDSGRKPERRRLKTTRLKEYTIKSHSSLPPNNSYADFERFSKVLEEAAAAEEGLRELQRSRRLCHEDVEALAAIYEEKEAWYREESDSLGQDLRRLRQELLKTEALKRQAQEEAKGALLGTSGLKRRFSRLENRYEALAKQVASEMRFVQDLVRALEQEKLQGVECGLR

[28] = target: Receptor-type tyrosine-protein kinase FLT3 (Homo sapiens) (UniProt P36888); assay: Inhibition of FLT3 (unknown origin) at 0.45 uM relative to control

Sequence of Ribosomal protein S6 kinase alpha-1 (Homo sapiens) (Q15418 whole entry): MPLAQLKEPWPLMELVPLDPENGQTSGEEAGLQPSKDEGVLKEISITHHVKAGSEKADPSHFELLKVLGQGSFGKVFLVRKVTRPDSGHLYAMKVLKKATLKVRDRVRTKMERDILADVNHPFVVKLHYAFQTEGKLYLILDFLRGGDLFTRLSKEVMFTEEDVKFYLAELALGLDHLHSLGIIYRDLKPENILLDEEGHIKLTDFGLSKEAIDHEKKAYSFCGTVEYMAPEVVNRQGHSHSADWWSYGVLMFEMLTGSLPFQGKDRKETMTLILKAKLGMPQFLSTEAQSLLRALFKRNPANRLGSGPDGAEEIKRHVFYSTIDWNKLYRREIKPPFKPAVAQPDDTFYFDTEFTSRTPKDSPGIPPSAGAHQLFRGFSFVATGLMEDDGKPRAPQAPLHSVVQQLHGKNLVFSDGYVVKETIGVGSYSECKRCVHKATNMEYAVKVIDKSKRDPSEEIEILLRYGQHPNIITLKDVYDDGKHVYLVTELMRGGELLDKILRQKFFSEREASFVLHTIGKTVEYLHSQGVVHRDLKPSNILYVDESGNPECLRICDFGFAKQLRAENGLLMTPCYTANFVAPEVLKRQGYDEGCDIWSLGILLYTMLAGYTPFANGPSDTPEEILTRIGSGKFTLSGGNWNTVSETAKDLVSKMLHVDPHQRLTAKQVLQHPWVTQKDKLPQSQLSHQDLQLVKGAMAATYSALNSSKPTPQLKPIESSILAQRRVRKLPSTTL

COC(=O)Nc1noc2cc(-c3c(-c4ccccn4)n[nH]c3C)ccc12
inhibition [1]: 0.3%
inhibition [2]: 9.7%
inhibition [3]: -5.3%
clearance [4]: 14.5 mL/min/kg

Cc1[nH]nc(C2CC2)c1-c1ccc2c(NC(=O)C3CC3)noc2c1
inhibition [5]: 0%
inhibition [6]: 2.3%
inhibition [7]: 2.7%
inhibition [8]: 2%
inhibition [9]: 6.7%
inhibition [10]: -3%
inhibition [11]: 5.7%
inhibition [12]: 0%
inhibition [13]: -0.3%
inhibition [14]: -1.7%
inhibition [15]: 2%
inhibition [16]: 1%

Cc1n[nH]c(C)c1-c1ccc2c(NC(=O)c3ccc(N4CCN(C)CC4)cc3)n[nH]c2c1
inhibition [17]: 14%
inhibition [18]: 93.7%
inhibition [19]: 26%
inhibition [20]: -3.3%
inhibition [21]: 36%
inhibition [22]: 3%
inhibition [23]: 5%
inhibition [24]: 13.3%
inhibition [25]: 2.3%
inhibition [26]: 0.3%
inhibition [27]: 0.3%
inhibition [28]: 96.7%
